Screening data from PubChem.
The list is not random: actives were taken first. Their share in the collection is about 2.4%.
SR-BI DiI-HDL act: activators of SR-BI mediated DiI-HDL uptake, primary screen, ldlA[mSR-BI] CHO cells, DiI fluorescence; activation, % at 12.5 µM; hit rate 0.096% among 320,000; 3 h; 100 = double the neutral-control signal;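 active = mean replicate activation of at least 60% and every replicate at or above 60%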;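 also: 0% = median plate neutral-control signal and 100% = twice that signal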
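Assay system: CHO ldlA[mSR-BI] cells, LDL receptor-null, SR-BI overexpressing; medium: Ham's F12 with 0.5% BSA, HEPES 25 mM, pH 7.4; also added: DiI-HDL 10 µg/mL; timing: 3 h uptake period with compound, 37 °C; signal: DiI fluorescence, bottom read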
MIN6 prolif: inducers of MIN6 beta-cell proliferation, primary screen, ATP luminescence, uHTS; hit rate 0.29% among 330,000; MIN6 cells proliferation, ATPlite luminescence, 48 h; cells starved in 0.2% serum; 100% = growth in 10% serum; proliferation, % at 10 µM; AID 2380, 2010;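 active = compounds whose signal lies at least 3.5 SD above the mean of all wells on their plate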;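 also: 0% = DMSO-treated cells in low-serum medium and 100% = 10% serum control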
Calb FLC: C. albicans growth inhibition with fluconazole, primary screen, CaCi-2 strain, Alamar Blue fluorescence. C. albicans CaCi-2 + fluconazole, 48 h. growth inhibition, % (no concentration beside the values). hit rate 0.57% among 300,000;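 active = growth inhibition above about 58% in most replicates, limit read from the data, passing the limit was not always enough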;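 also: all wells also contain fluconazole at 8 µg/ml as a sub-toxic cotreatment; 0% = median of DMSO wells and 100% = median of geldanamycin control wells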
m5-HT2A agonist: mouse Htr2a agonists via beta-arrestin recruitment, primary screen, cell-based, luminescence; activation, % at 7.6 µM; hit rate 0.66% among 360,000; CHO-K1 mHTR2A beta-arrestin complementation; percent of 30 µM serotonin response; 5-hydroxytryptamine receptor 2A (Mus musculus), P35363;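 active = activation above a run cutoff, the mean activation of all tested compounds plus 3 SD, cut at about 14% in these data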;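 also: 0% = plate median of compound wells and 100% = 30 µM serotonin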
SR-BI DiI inh: inhibitors of SR-BI mediated HDL lipid uptake, primary screen, ldlA[mSR-BI] cells, fluorescence, single point; ldlA[mSR-BI] CHO cells, DiI-HDL uptake fluorescence, 3 h; inhibition, % at 12.5 µM; hit rate 0.96% among 320,000;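 active = mean replicate inhibition of at least 70% and a set share of replicates each scoring 70 or more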;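 also: 0% = median of neutral control wells and 100% = median of positive control wells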
Ins promoter up: insulin promoter activators in MIN6 cells, imaging, high-content screening, mouse beta cells. MIN6 insulin promoter-GFP reporter; active compounds read high. z-score at 5 µM. hit rate 0.3% among 190,000. AID 1625, 2009;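 active = z-score above 3 at 5 µM with at least 500 cells counted in the well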
OPRM1 ag: OPRM1 agonists via beta-arrestin recruitment, confirmation, counter-screen for mouse HTR2A agonist project, cell-based, luminescence, single concentration; shares compounds with m5-HT2A agonist; U2OS OPRM1 beta-arrestin PathHunter; DMSO 0%, DAMGO 9.3 µM 100%; activation, % at 9.3 µM; hit rate 5.3% among 2,300; AID 624380, 2012;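 active = mean activation above the mean of DMSO-only wells plus 3 SD, cut at about 0.5% in these data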
Target sequence (P35372 whole entry, looked up): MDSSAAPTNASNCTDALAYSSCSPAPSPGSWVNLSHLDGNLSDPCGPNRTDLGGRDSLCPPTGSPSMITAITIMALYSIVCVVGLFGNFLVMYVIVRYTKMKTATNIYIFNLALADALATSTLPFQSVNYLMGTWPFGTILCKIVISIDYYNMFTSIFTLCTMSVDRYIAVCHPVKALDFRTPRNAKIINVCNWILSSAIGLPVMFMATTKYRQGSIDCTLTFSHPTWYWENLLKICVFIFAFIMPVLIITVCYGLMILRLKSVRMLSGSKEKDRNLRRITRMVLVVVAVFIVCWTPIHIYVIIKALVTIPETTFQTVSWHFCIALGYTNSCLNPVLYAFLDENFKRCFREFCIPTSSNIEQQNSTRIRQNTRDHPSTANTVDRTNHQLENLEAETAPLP
m5-HT2A ag conf: mouse HTR2A agonists, beta-arrestin recruitment, confirmation, cell-based, luminescence, CHO-K1 PathHunter, triplicate. DMSO 0%, 30 µM serotonin 100%. hit rate 19% among 2,300. shares compounds with m5-HT2A agonist. activation, % at 7.6 µM;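 active = mean activation across triplicates above the hit threshold derived in the original primary screen, cut at about 15% in these data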
* hit, by the source's call; . = no result given.

SMILES	SR-BI DiI-HDL act	MIN6 prolif	Calb FLC	m5-HT2A agonist	SR-BI DiI inh	Ins promoter up	OPRM1 ag	m5-HT2A ag conf
O=C(NCc1ccccc1)C(C1CC1)n1c(=O)c(-c2cc3ccccc3[nH]2)nc2ccccc21 (stereo not given)	.	.	.	15*	.	.	0	2
CC(C)CC(NS(=O)(=O)OCC(Cl)(Cl)Cl)c1ccccc1 (stereo not given)	-3	-8	-12	20*	3	.	0.9*	-1
COc1ccc(Cc2noc(CN3CCN(Cc4csc(C)n4)CC3)n2)cc1OC	-4	-3	-17	1	4	-0.72	.	.
Cc1ccccc1NC(=O)Cc1nc(COC(=O)COc2cccc(C)c2C)cs1	25	-1	-9	15*	-25	.	-1	-4
CCc1ccccc1NC(=O)c1ccccc1N1C(=O)C2C3C=CC(C3)C2C1=O (stereo not given)	4	0	6	16*	-4	.	0	1
Cc1ccc(/C(=N\S(=O)(=O)c2ccc(Br)cc2)Nc2ccccc2C)cc1	33	-4	4	15*	-33	.	0	9
CCOC(=O)C1=CCN(S(=O)(=O)c2ccccc2F)C1c1ccc(Cl)c(Cl)c1 (stereo not given)	.	.	.	-6	.	.	.	.
COc1ccccc1N(C)S(=O)(=O)c1ccc(Cl)c(C(=O)Nc2ccccc2N2CCOCC2)c1	-17	.	.	8	17	.	.	.
Cc1ccc(S(=O)(=O)N2CCCC2)cc1C(=O)Nc1ccc(-n2cnnn2)cc1	-6	2	.	-2	6	.	.	.
CC(Sc1ccccc1)C(=O)Nc1cccc(N(C)S(C)(=O)=O)c1 (stereo not given)	0	1	-7	17*	0	0.22	-1	-5
C=C(C)c1cccc(C(C)(C)NC(=O)N2CCN(C)CC2)c1	21	0	3	-3	-21	-0.57	.	.
CCCCN(C(=O)c1cccc(S(=O)(=O)N2CCN(C)CC2)c1)c1c(N)n(CCC)c(=O)[nH]c1=O	33	1	2	16*	-33	.	-1	1
Nc1ccc(-c2cc(-c3cccc(N)c3)nc(-c3ccccc3)n2)cc1	-26	1	-11	15*	26	-2.6	0	11
COc1cc2c(cc1OC)[C@@H](NC(=O)Cc1ccc(F)cc1)[C@H](OCc1ccccc1)C2	13	.	.	-2	-13	.	.	.
CCc1ccc(CN(C(=O)c2oc3ccccc3c2C)C2CCS(=O)(=O)C2)cc1 (stereo not given)	40	-1	9	15*	-40	.	0	-3
COc1ccc(-c2nnc3n2CCCCC3)cc1OC	.	1	5	-4	.	.	.	.
O=C(NNC(=O)C12CC3CC(CC(C3)C1)C2)c1ccccn1	25	-6	1	-8	-25	-1.1	.	.
CC1=NN(c2nc(-c3ccc(C)cc3)cs2)C(=O)C1N=Nc1cccc(O)c1 (stereo not given)	-64	-4	46	-2	64	-0.58	.	.
CCOC(=O)C1(C)CCN1C(=O)c1cc(OC)ccc1Br (stereo not given)	.	.	.	0	.	.	.	.
O=C(NCc1ccccn1)[C@@H]1CCCN1C(=O)[C@@H]1CCCN1C(=O)c1ccc(Cl)cc1	.	.	.	8	.	.	.	.
CC1CN(Cc2cc(=O)[nH]c(C(C)C)n2)CC(C)O1 (stereo not given)	26	1	-20	-1	-26	-0.46	.	.
C=C(C)c1cccc(C(C)(C)NC(=O)Nc2ccc(C(C)=O)cc2)c1	17	0	-6	2	-17	-0.14	.	.
COc1ccc(CC2(CO)CCN(Cc3cc4ccccc4o3)CC2)cc1	-17	-1	-6	40*	17	0.99	-1	66*
c1ccc(COc2ccc(CN3CCN(c4ccccn4)CC3)cc2)cc1	18	-2	-3	27*	-18	-0.01	-1	99*
Cc1sc2nc(SCc3ccc(C(=O)O)cc3)n(Cc3ccco3)c(=O)c2c1C	-2	-1	-2	16*	2	-0.53	0	8
SMILES	SR-BI DiI-HDL act	MIN6 prolif	Calb FLC	m5-HT2A agonist	SR-BI DiI inh	Ins promoter up	OPRM1 ag	m5-HT2A ag conf
COC(=O)[C@]1(C)N[C@H](CN(C)C(=O)Nc2ccc(Cl)cc2)[C@@H]2C(=O)N(Cc3ccccc3)C(=O)[C@@H]21	-16	-1	.	18*	16	.	-1	2
N#CCCn1c(=O)n(CCC#N)c2ccccc21	0	2	1	2	0	-0.58	.	.
Cc1nc2cc(Oc3nc(NCCN(C)C)nc4ccsc34)ccc2s1	.	.	.	34*	.	.	-1	4
COc1cccc(N2CCN(S(=O)(=O)c3ccc4nc(-c5ccccc5)[nH]c4c3)CC2)c1	-26	-1	-8	16*	26	-0.73	0	-1
Cc1ccnc(NS(=O)(=O)c2ccc(NC(=O)c3snnc3C)cc2)n1	13	-2	-3	15*	-13	.	-1	0
CC(=O)N1CCc2cc(C(=O)CN3CCC(C)CC3)ccc21	-3	-1	12	2	3	0.16	.	.
CCOC(=O)c1c(-c2cccc([N+](=O)[O-])c2)csc1N	-20	-2	-22	2	20	.	.	.
COc1ccccc1CN(C)C(=O)CN1CCN(C(=O)c2cccs2)CC1	-22	-5	.	17*	22	.	0	27*
COc1cc(OC)cc(C(=O)NNC(=O)CCC(=O)c2cc(C)sc2C)c1	-4	-3	.	-7	4	.	.	.
COC(C(=O)NNS(=O)(=O)c1ccccc1[N+](=O)[O-])c1ccccc1 (stereo not given)	27	0	0	18*	-27	.	0	-1
O=C1C2CCCN2C(c2ccc(F)cc2)N1c1cccc(Cl)c1 (stereo not given)	4	-2	-7	17*	-4	-0.08	-1	1
Cc1ccc(S(=O)(=O)NC(=O)NCc2ccccn2)cc1	4	1	4	14*	-4	0.35	-1	-3
